Experimental data published in ChEMBL document CHEMBL1817573, “Synthesis, structure elucidation, determination of the lipophilicity and identification of antitumour activities in vitro of novel 3-(2-furanyl)-8-aryl-7,8-dihydroimidazo[2,1-c][1,2,4]triazin-4(6H)-ones with a low cytotoxicity towards normal human skin fibroblast cells” (Bioorg Med Chem, 2011).

Assays:
[1] = Lipophilicity, log Kw of the compound in methanol-water mixture by RP-HPLC; assay type: physicochemical
How it was run: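 Isocratic RP-HPLC on a C18 column (150 × 4.6 mm, 5 µm) at 22 °C, 1 mL/min, DAD detection. Mobile phases were methanol (30–80%), 20% acetate buffer pH 3.5 (0.2 M acetate, pH measured in aqueous solution) and 0.01 M/L octane-1-sulfonic acid sodium salt. log kw was extrapolated with the Snyder–Soczewiński equation.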

[2] = Growth inhibition of human HSF cells at 50 ug/ml after 24 hrs by spectrophotometric analysis; assay type: cell-based; details: read-out: GI
How it was run: (§1)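 Normal primary human skin fibroblasts (HSF), HeLa (ECACC 93021013) and T47D (ECACC 85102201) were each seeded at 10⁴ cells/mL. Compounds were predissolved in DMSO and tested at a single 50 µg/mL (about 0.14–0.18 mM). Cultures were incubated at 37 °C, 5% CO₂, 90% humidity for 24, 48 or 72 h, and percent growth inhibition was read spectrophotometrically.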

[3] = Growth inhibition of human HSF cells at 50 ug/ml after 48 hrs by spectrophotometric analysis; assay type: cell-based; details: read-out: GI; how it was run: as §1
[4] = Growth inhibition of human HSF cells at 50 ug/ml after 72 hrs by spectrophotometric analysis; assay type: cell-based; details: read-out: GI; how it was run: as §1
[5] = system: HeLa; assay: Growth inhibition of human HeLa cells at 50 ug/ml after 24 hrs by spectrophotometric analysis; assay type: functional; details: read-out: GI; how it was run: as §1
[6] = system: HeLa; assay: Growth inhibition of human HeLa cells at 50 ug/ml after 48 hrs by spectrophotometric analysis; assay type: functional; details: read-out: GI; how it was run: as §1
[7] = system: HeLa; assay: Growth inhibition of human HeLa cells at 50 ug/ml after 72 hrs by spectrophotometric analysis; assay type: functional; details: read-out: GI; how it was run: as §1
[8] = system: T47D; assay: Growth inhibition of human T47D cells at 50 ug/ml after 24 hrs by spectrophotometric analysis; assay type: functional; details: read-out: GI; how it was run: as §1
[9] = system: T47D; assay: Growth inhibition of human T47D cells at 50 ug/ml after 48 hrs by spectrophotometric analysis; assay type: functional; details: read-out: GI; how it was run: as §1
[10] = system: T47D; assay: Growth inhibition of human T47D cells at 50 ug/ml after 72 hrs by spectrophotometric analysis; assay type: functional; details: read-out: GI; how it was run: as §1
[11] = system: HeLa; assay: Antitumor activity against human HeLa cells after 24 hrs by spectrophotometric analysis; assay type: functional, cell-based
How it was run: (§2)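 Cancer lines were HeLa (ECACC 93021013, cervix epitheloid carcinoma) and T47D (ECACC 85102201, breast carcinoma). Cells were seeded at 10⁴ cells/mL, treated with compounds dissolved in DMSO, and incubated at 37 °C, 5% CO₂, 90% humidity for 24, 48 or 72 h. Read-out was the BrdU assay, and IC50 was calculated from dose–response curves.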

[12] = system: HeLa; assay: Antitumor activity against human HeLa cells after 48 hrs by spectrophotometric analysis; assay type: functional, cell-based; how it was run: as §2
[13] = system: HeLa; assay: Antitumor activity against human HeLa cells after 72 hrs by spectrophotometric analysis; assay type: functional, cell-based; how it was run: as §2
[14] = system: T47D; assay: Antitumor activity against human T47D cells after 24 hrs by spectrophotometric analysis; assay type: functional, cell-based; how it was run: as §2
[15] = system: T47D; assay: Antitumor activity against human T47D cells after 48 hrs by spectrophotometric analysis; assay type: functional, cell-based; how it was run: as §2
[16] = system: T47D; assay: Antitumor activity against human T47D cells after 72 hrs by spectrophotometric analysis; assay type: functional, cell-based; how it was run: as §2

Row | Structure (SMILES) | logKw [1] | IC50 [11] [µM] | IC50 [12] [µM] | IC50 [13] [µM] | IC50 [14] [µM] | IC50 [15] [µM] | IC50 [16] [µM] | inhibition at 24 h, 50 ug/ml [2] [%] | inhibition at 48 h, 50 ug/ml [3] [%] | inhibition at 72 h, 50 ug/ml [4] [%] | inhibition of growth at 50 µg/mL [5] [%] | inhibition of growth at 50 µg/mL [6] [%] | inhibition of growth at 50 µg/mL [7] [%] | inhibition of growth at 50 µg/mL [8] [%] | inhibition of growth at 50 µg/mL [9] [%] | inhibition of growth at 50 µg/mL [10] [%]
1 | Cc1cccc(N2CCn3c2nnc(-c2ccco2)c3=O)c1C | 3 |  |  |  |  |  |  | 0 | 0 | 0 | 60 | 75 | 90 | 0 | 15 | 25
2 | O=c1c(-c2ccco2)nnc2n1CCN2c1ccccc1Cl | 2.78 | 110 | 110 | 90 | > 160 | > 160 | > 160 | 10 | 20 | 20 | 80 | 80 | 100 | 5 | 15 | 25
3 | O=c1c(-c2ccco2)nnc2n1CCN2c1c(Cl)cccc1Cl | 2.97 |  |  |  |  |  |  | 10 | 15 | 15 | 80 | 80 | 95 | 10 | 20 | 25
4 | O=c1c(-c2ccco2)nnc2n1CCN2c1cccc(Cl)c1 | 3.45 |  |  |  |  |  |  | 25 | 60 | 75 | 80 | 80 | 95 | 20 | 50 | 80
5 | Cc1ccc(N2CCn3c2nnc(-c2ccco2)c3=O)cc1 | 3.27 |  |  |  |  |  |  | 30 | 50 | 50 | 50 | 50 | 80 | 40 | 60 | 80

Continued, in another order:

Row | logKw [1] | IC50 [11] [µM] | IC50 [12] [µM] | IC50 [13] [µM] | IC50 [14] [µM] | IC50 [15] [µM] | IC50 [16] [µM] | Structure (SMILES) | inhibition at 24 h, 50 ug/ml [2] [%] | inhibition at 48 h, 50 ug/ml [3] [%] | inhibition at 72 h, 50 ug/ml [4] [%] | inhibition of growth at 50 µg/mL [5] [%] | inhibition of growth at 50 µg/mL [6] [%] | inhibition of growth at 50 µg/mL [7] [%] | inhibition of growth at 50 µg/mL [8] [%] | inhibition of growth at 50 µg/mL [9] [%] | inhibition of growth at 50 µg/mL [10] [%]
6 | 2.64 | 180 | 130 | 100 | 180 | 110 | 100 | O=c1c(-c2ccco2)nnc2n1CCN2c1ccccc1 | 50 | 50 | 60 | 50 | 75 | 100 | 50 | 85 | 95
7 | 2.54 |  |  |  |  |  |  | COc1ccccc1N1CCn2c1nnc(-c1ccco1)c2=O | 0 | 0 | 5 | 25 | 35 | 80 | 0 | 30 | 70
8 | 2.48 |  |  |  |  |  |  | Cc1ccccc1N1CCn2c1nnc(-c1ccco1)c2=O | 0 | 0 | 0 | 25 | 25 | 50 | 25 | 50 | 75
9 | 2.89 |  |  |  |  |  |  | COc1ccc(N2CCn3c2nnc(-c2ccco2)c3=O)cc1 | 10 | 50 | 60 | 80 | 80 | 95 | 50 | 70 | 80
10 | 4.01 |  |  |  |  |  |  | O=c1c(-c2ccco2)nnc2n1CCN2c1ccc(Cl)c(Cl)c1 | 0 | 50 | 80 | 50 | 50 | 95 | 10 | 20 | 40
11 | 3.45 |  |  |  |  |  |  | O=c1c(-c2ccco2)nnc2n1CCN2c1ccc(Cl)cc1 | 50 | 80 | 90 | 50 | 75 | 90 | 0 | 15 | 15
